Compound activity as filed in PubChem BioAssay.
Hits are enriched below; roughly 9.8% of the tested compounds scored in any of these assays.
L major viab: inhibitors of Leishmania major promastigote growth; AID 1063; inhibition, % at 10 µM; hit rate 9% among 200,000; Leishmania major promastigotes, resazurin fluorescence viability; in the data active means inhibition above about 50%;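 further: promastigotes grown with compound for 44 hours at 28 °C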
m-calpain inh: calpain II (pig) inhibition. purified calpain II, fluorogenic peptide substrate, 30 min. inhibition, % at 16 µM. hit rate 0.37% among 220,000. AID 1236;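 active means inhibition above about 50%, limit read from the data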
Rad51 HR inh: Rad51 (human) homologous recombination inhibition. hit rate 0.085% among 200,000. Q06609. hRad51 DNA strand exchange, fluorescence dequenching. inhibition, % at 10 µM;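 active means inhibition above 40% at the single screening dose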;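 further: 0% = DMSO control wells and 100% = blanks with heterologous ssDNA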
Target sequence (Q06609 whole entry, looked up): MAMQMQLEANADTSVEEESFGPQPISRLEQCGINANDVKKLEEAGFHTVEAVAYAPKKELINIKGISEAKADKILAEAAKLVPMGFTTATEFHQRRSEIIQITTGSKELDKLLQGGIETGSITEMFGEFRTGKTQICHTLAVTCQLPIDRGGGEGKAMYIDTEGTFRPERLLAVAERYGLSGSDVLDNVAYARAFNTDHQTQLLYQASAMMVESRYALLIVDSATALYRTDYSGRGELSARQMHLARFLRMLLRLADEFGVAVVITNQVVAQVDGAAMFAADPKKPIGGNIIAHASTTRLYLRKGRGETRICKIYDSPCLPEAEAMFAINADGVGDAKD
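material = hRad51 filaments on single-stranded DNA | timing = filaments 15 min 37 °C, then compound 30 min | signal = FRET fluorescence dequenching, excitation 485 nm, emission 520 nm | benchmarks = control wells and blank wells on each plate | evaluation = percent inhibition relative to plate controls and blanks | compound = 10 µM final, single point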
WT yeast gro inh: growth inhibition of WT yeast, mitochondrial fusion screen; mitochondrial fusion phenotypic screen, WT strain; hit rate 2.1% among 190,000; inhibition, % at 10 µM; AID 1362; in the data active means inhibition above about 58%; tested in S. cerevisiae
PMI act satM6P: activators of human phosphomannose isomerase at near-saturating mannose 6-phosphate; hit rate 0.34% among 190,000; AID 1216; coupled PMI enzyme assay, resazurin fluorescence, 20 min; active compounds read high; 1 = untreated enzyme, 0 = substrate-free blank; activation factor at 20 µM;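 active means activation factor of 2 or more at 20 µM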
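Material: human phosphomannose isomerase with PGI, G6PDH, diaphorase coupling enzymes. Quantity: 15 ng/mL PMI. Medium: HEPES pH 7.4 buffer with MgCl2 and Tween-20. Reagent: Near-saturating mannose-6-phosphate, 1.0 mM. Compound: 20 µM single dose. Times: enzyme reaction with compound 20 min at room temperature. Detection: resorufin fluorescence at Ex 544/Em 590 nm.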
PMI act: activators of human phosphomannose isomerase; P34949; purified human PMI, coupled resazurin fluorescence, 20 min; active compounds read high; 1 = vehicle control, 0 substrate-free wells; activation factor at 20 µM; hit rate 0.005% among 190,000; AID 1214;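 active means activation factor of 2 or more at 20 µM, relative to plate controls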
* marks the source's active call; other numbers are inactive results; i = inactive; nt = no result given.

SMILES	L major viab	m-calpain inh	Rad51 HR inh	WT yeast gro inh	PMI act satM6P	PMI act
O=C(CCCN1C(=O)/C(=C\c2cccs2)SC1=S)NNC(=O)c1cccnc1	-5.8	-42.4	15.2	-7.5	1.1	1.1
O=C(CSc1nc2ccccc2c(=O)n1Cc1ccco1)N1CCCCCC1	79.5*	11.3	-0.2	2.8	1	1
O=C(NC1CCCCC1)N1CCN(CCc2ccccc2)CC1	60.2*	-30.6	7.6	2.4	1	1
Cn1ccc2c([N+](=O)[O-])cccc2c1=O	5.4	-8.3	10.2	-0.9	0.8	0.9
CCN1CCN(C(=S)NCCc2ccccc2)CC1	86.2*	-2.3	1.1	3.7	1.1	1
COc1ccc(-c2ncccc2OC(=O)C23CC4CC(CC(C4)C2)C3)cc1	13.2	15.7	4.5	46.1	1.1	1
O=C(Nc1ccccc1N1CCOCC1)c1cccc(F)c1	3.7	-17.9	-0.7	76.0*	1.1	1.1
Nn1c(SCc2cccc(F)c2)nnc1-c1ccncc1	nt	3.3	nt	nt	nt	nt
O=C(N/N=C/c1ccc([N+](=O)[O-])o1)c1cc2ccccc2o1	nt	-4.5	-0.5	nt	nt	nt
CC/C(=C/c1sc2ccc(C)cc2[n+]1CCO)SC	22.1	-29.8	-1.1	4.1	2.5*	1.8
O=c1cc2c(nn1Cc1cccc(Cl)c1)-c1ccccc1CC2	7.5	28.3	1.8	80.5*	0.9	0.9
Fc1ccc(-c2csc(=S)[nH]2)cc1	93.0*	14.8	10.8	62.0*	2.4*	1.6
CCOc1cc(CNc2ccc(N(C)C)cc2)cc(Br)c1OCC(=O)NC(C)(C)C	100.7*	40.7	-1.8	14.8	0.7	0.7
O=C(c1ccc(Cl)cc1)c1oc2ccccc2c1CS(=O)c1ccccc1 (centres undefined)	8.5	25.1	4.2	48.5	2.2*	1.3
CN(C(=O)c1cc2c(s1)-c1ccccc1S(=O)(=O)C2)c1ccccc1	nt	14.6	-17.4	nt	nt	nt
Cc1[nH]c2ccccc2c1CCNC(=O)c1c(N)no[n+]1[O-]	13.5	6.5	-2.6	-1.2	0.8	1
COc1ccc(C(=O)NNC(=O)C(NC(=O)c2ccccc2NC(=O)c2ccco2)C(C)C)cc1 (centres undefined)	66.9*	16.7	-2.5	8.0	0.9	0.9
OC(COc1ccc2ccccc2c1Br)Cn1ccnc1 (centres undefined)	98.3*	-0.3	0.5	71.3*	0.8	0.9
O=C(Nc1nc2cc3c(cc2s1)OCCO3)c1cccs1	nt	-14.9	nt	nt	nt	nt
O=C(NNC(=S)Nc1cccc(C(F)(F)F)c1)c1ccccc1Cl	-4.1	-21.1	5.9	-5.5	1.1	1.1
Cc1nc(NCCOc2ccccc2)sc1C(=O)Nc1ccccc1	nt	10.5	nt	nt	nt	nt
CCOC(=O)c1c(C)nc2ccc(Cl)cc2c1-c1ccccc1	50.8*	12.8	-1.1	63.8*	0.9	1
COc1ccc(Cn2nc(-c3ccccc3)c(N3CCCCC3)cc2=O)cc1	22.3	72.4*	-0.4	71.4*	1	1
O=C(CNC(=S)N(Cc1ccccc1)Cc1ccccc1F)NCc1ccccc1	22.3	54.1*	-2.7	74.6*	0.9	0.8
CNC(=S)N1CCn2cccc2C1c1ccc(F)cc1 (centres undefined)	-5.1	-13.2	2.4	-13.0	1.1	1.2
COc1ccc(Cc2nc3ccc(S(=O)(=O)N4CCOCC4)cc3[nH]2)cc1OC	-5.7	0.7	nt	-4.1	0.9	1
Cc1ccc(-c2cc(C(=O)N3N=C(C(F)F)CC3(O)C(F)F)c3ccccc3n2)cc1C (centres undefined)	60.6*	-247.0	-3.0	92.1*	0.9	0.9
CCCN1CCN(CCCNC(=S)Nc2ccc3nc(N4CCN(CC)CC4)cc(C)c3c2)CC1	25.6	-10.3	1.3	14.8	0.8	0.9
Cc1ccccc1C(=O)N1CCN(c2ccc(NC(=O)c3ccco3)cc2Cl)CC1	98.5*	-40.3	5.0	4.4	0.9	0.8
COc1ccc(NS(=O)(=O)c2ccc(OC)c(N(C)S(=O)(=O)c3ccc(Cl)cc3)c2)cc1	99.8*	-23.7	1.4	-2.4	0.8	0.8
